Measurements reported in ChEMBL document CHEMBL3124922, “The antitumor agent PBT-1 directly targets HSP90 and hnRNP A2/B1 and inhibits lung adenocarcinoma growth and metastasis” (J Med Chem, 2014).
Calls of active or inactive are those of the source. The calls are words filed in the database; no cut-off is given here.

Tests used:
HSP90 and hnRNPA2/B1 [1] = biological target: T1, HSP90 and hnRNPA2/B1 (Homo sapiens, UniProt P08238+P22626); assay: Inhibition of HSP90/hnRNPA2/B1 in human PC9 cells assessed as reduction of slug expression at 0.5 ug/ml after 5 hrs by Western blotting analysis; format: cell-based; conditions: PC-9
T1 sequence (P08238 whole entry, looked up): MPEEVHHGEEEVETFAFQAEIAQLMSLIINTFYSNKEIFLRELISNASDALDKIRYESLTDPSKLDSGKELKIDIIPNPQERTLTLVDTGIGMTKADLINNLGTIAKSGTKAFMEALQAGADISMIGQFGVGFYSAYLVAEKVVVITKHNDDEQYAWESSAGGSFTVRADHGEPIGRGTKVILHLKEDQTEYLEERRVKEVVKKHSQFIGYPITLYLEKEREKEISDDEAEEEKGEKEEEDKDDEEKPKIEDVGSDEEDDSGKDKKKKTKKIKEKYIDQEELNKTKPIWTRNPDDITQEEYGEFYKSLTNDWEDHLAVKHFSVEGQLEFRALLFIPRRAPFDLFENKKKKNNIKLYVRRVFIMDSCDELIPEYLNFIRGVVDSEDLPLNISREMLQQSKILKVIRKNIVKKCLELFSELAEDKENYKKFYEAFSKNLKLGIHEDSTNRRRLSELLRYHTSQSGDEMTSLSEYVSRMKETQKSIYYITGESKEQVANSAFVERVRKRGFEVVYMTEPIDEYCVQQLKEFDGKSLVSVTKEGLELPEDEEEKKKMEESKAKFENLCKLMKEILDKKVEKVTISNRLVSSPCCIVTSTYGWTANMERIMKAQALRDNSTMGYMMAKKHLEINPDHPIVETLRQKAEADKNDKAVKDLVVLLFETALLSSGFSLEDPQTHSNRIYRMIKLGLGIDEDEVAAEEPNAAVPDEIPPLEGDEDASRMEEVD
T1 sequence (P22626 whole entry, looked up): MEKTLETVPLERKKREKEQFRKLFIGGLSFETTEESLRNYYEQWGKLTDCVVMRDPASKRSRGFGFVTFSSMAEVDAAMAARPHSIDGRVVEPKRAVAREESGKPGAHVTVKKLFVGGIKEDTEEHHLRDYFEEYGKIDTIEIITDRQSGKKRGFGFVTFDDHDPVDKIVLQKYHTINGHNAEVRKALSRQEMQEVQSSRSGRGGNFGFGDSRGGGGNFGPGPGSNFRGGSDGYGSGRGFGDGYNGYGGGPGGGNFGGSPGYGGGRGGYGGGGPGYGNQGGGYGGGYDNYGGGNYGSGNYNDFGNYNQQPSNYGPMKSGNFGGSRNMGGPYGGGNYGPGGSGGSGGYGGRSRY

CL1-5 [2] = assay: Antitumor activity against human CL1-5 cells xenografted in Balb/c nu/nu mouse assessed as subcutaneously implanted tumor growth inhibition at 10 mg/kg/day, ip administered 3 times per week measured 2 times per week for 28 days; format: functional, organism-based
Outline: (§1)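 Six-week-old male BALB/c nu/nu mice (SPF) given 1 × 10^6 CL1-5 cells s.c. in the right flank; at 100 mm^3 tumor volume (5–8 days), six mice per group randomized to compound 10 mg/kg/day or vehicle i.p. three times weekly. Volume from calipers as 0.5W²L; tumor volume and body weight recorded twice weekly.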

CL1-5 [3] = assay: Antitumor activity against human CL1-5 cells xenografted in Balb/c nu/nu mouse assessed as orthotopic tumor growth inhibition at 10 mg/kg/day, ip administered 3 times per week measured 2 times per week for 28 days; format: functional, organism-based
Outline: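 CL1-5 cells inoculated into the pleural cavity of 6-week-old BALB/c nu/nu mice (n = 6 per group); i.p. dosing with compound or DMSO vehicle three times weekly from day 5. At 28 days mice killed by CO2, organs formalin-fixed; tumor volume in excised lungs and metastatic nodule counts taken, mean ± SD of six mice.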

HSP90 and hnRNPA2/B1 [4] = biological target: T1, HSP90 and hnRNPA2/B1; assay: Inhibition of HSP90/hnRNPA2/B1 in human CL1-5 cells assessed as reduction of slug expression at >0.5 ug/ml up to 5 hrs by Western blotting analysis; format: cell-based
Outline: (§2)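 CL1-5 or CL152 cells exposed to a range of concentrations for 5 h; Slug (and E-cadherin) detected by Western blot with β-actin as loading control; representative of three experiments.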

CL1-5 [5] = assay: Antimigratory activity against human CL1-5 cells assessed as reduction of cell migration at 0.25 ug/ml after 1 to 12 hrs by wound healing assay relative to control; format: functional, cell-based
Outline: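 Cells grown to near-confluence in 6 cm dishes, monolayer scratched with a pipet tip, debris washed off with PBS; incubated at 37 °C and photographed at 0, 4, 8 and 12 h. Cells migrating into the cell-free zone counted. Triplicate samples, at least three independent experiments, mean ± SD.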

HSP90 and hnRNPA2/B1 [6] = biological target: T1, HSP90 and hnRNPA2/B1; assay: Inhibition of HSP90/hnRNPA2/B1 in human CL1-5 cells assessed as reduction of slug expression at 0.5 ug/ml after 2 hrs by Western blotting analysis; format: cell-based
Outline: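 CL1-5 cells exposed to 0.5 μg/mL for 0.5, 1 or 2 h; Slug in cell extracts detected by Western blot with β-actin as loading control; representative of three experiments.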

CL1-5 [7] = assay: Antiinvasive activity against human CL1-5 cells after 20 hrs by matrigel-coated transwell assay; format: functional, cell-based
Outline: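 Transwell chambers (8 μm pores) coated with 5 μg/mL Matrigel; 2.5 × 10^4 cells seeded on top in medium with 10% NuSerum; after 20 h, cells reaching the lower side fixed in methanol, stained with 50 μg/mL propidium iodide and quantified by image analysis. Triplicate samples; mean ± SD of three independent experiments.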

Mus musculus = assay: Toxicity in Balb/c nu/nu mouse xenografted with human CL1-5 cells at 10 mg/kg, ip qd administered 3 times per week measured 2 times per week for 28 days; format: organism-based; set-up: dose 10 mg/kg, route intraperitoneal; conditions: in vivo, 672 h; outline: as §1
HSP90 and hnRNPA2/B1 [8] = biological target: T1, HSP90 and hnRNPA2/B1; assay: Inhibition of HSP90/hnRNPA2/B1 in human CL152 cells assessed as reduction of slug expression at 0.5 ug/ml after 5 hrs by Western blotting analysis; format: cell-based; outline: as §2
CL1-5 [9] = assay: Reduction of filopodia formation in human CL1-5 cells at 0.1 to 0.75 ug/ml by immunofluorescence staining-based microscopic analysis; format: functional, cell-based
HSP90 and hnRNPA2/B1 [10] = biological target: T1, HSP90 and hnRNPA2/B1; assay: Inhibition of HSP90/hnRNPA2/B1 in human CL1-5 cells assessed as upregulation of E-cadherin expression after 0.5 to 2 hrs by Western blotting analysis; format: cell-based
HSP90 and hnRNPA2/B1 [11] = biological target: T1, HSP90 and hnRNPA2/B1; assay: Inhibition of HSP90/hnRNPA2/B1 in human CL152 cells assessed as upregulation of E-cadherin expression after 5 hrs by Western blotting analysis; format: cell-based
CL1-5 [12] = assay: Binding affinity to HSP70 in human CL1-5 cell lysate after 1 hr by affinity chromatographic analysis; format: cell-free
Outline: (§3)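 CL1-5 lysate (10 mg protein; Tris pH 8.0 lysis buffer) held with or without 1 mM free ligand for 1 h, then loaded at 4 °C onto Sepharose 4B carrying the coupled ligand, with uncoupled beads as control. Washed with T buffer, eluted with 4 M urea/1 M NaCl; flow-through, wash and eluate probed by Western blot for HSP90, hnRNP A2/B1, HSP70 and β-actin.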

HSP90 and hnRNPA2/B1 [13] = biological target: T1, HSP90 and hnRNPA2/B1; assay: Inhibition of HSP90/hnRNPA2/B1 in human CL1-5 cells assessed as reduction of slug expression at 0.25 ug/ml up to 5 hrs by Western blotting analysis; format: cell-based; outline: as §2
HSP90 and hnRNPA2/B1 [14] = biological target: T1, HSP90 and hnRNPA2/B1; assay: Inhibition of HSP90/hnRNPA2/B1 in human CL1-5 cells assessed as reduction of slug expression at >0.5 ug/ml after 24 hrs by Western blotting analysis; format: cell-based
HSP90 and hnRNPA2/B1 [15] = biological target: T1, HSP90 and hnRNPA2/B1; assay: Binding affinity to HSP90/hnRNPA2/B1 in human CL1-5 cell lysate after 1 hr by affinity chromatographic analysis; format: cell-free; outline: as §3
HSP90 and hnRNPA2/B1 [16] = biological target: T1, HSP90 and hnRNPA2/B1; assay: Inhibition of HSP90/hnRNPA2/B1 in human CL1-5 cells; format: cell-based

Row | Compound | inhibition (HSP90 and hnRNPA2/B1 [1]) | TGI (CL1-5 [2]) | TGI (CL1-5 [3]) | inhibition (HSP90 and hnRNPA2/B1 [4]) | Activity (CL1-5 [5]) | inhibition (HSP90 and hnRNPA2/B1 [6]) | Activity (CL1-5 [7]) | Activity (Mus musculus) | inhibition (HSP90 and hnRNPA2/B1 [8]) | Activity (CL1-5 [9]) | inhibition (HSP90 and hnRNPA2/B1 [10]) | inhibition (HSP90 and hnRNPA2/B1 [11]) | Activity (CL1-5 [12]) | inhibition (HSP90 and hnRNPA2/B1 [13]) | inhibition (HSP90 and hnRNPA2/B1 [14]) | Activity (HSP90 and hnRNPA2/B1 [15]) | IC50 (HSP90 and hnRNPA2/B1 [16]) [µg/mL]
1 | COc1ccc2c(CN3CCC(CO)CC3)cc3cc4c(cc3c2c1)OCO4 | Active | Active | Active | Active | Active | Active | Dose-dependent effect | Non-toxic | Active | Active | Dose-dependent effect | Dose-dependent effect |  |  |  |  | 
2 | Cl.Cl.NCCOCCOCCOCCOc1ccc2c(CN3CCC(CO)CC3)cc3cc4c(cc3c2c1)OCO4 |  |  |  |  |  |  |  |  |  |  |  |  | inactive | inactive | Active | Active | 0.5
